Test results from PMC4497517 (Proteins, 2009).
“Also recorded” adds a separate entry of the source. Blank lines part the entries; values can stand above or below the compound they belong to. Where a SMILES comes first, the peptide text is derived from it.

How the values were obtained:
cdk2/cyclin E complex [1] = molecular target: T1, cdk2/cyclin E complex (Homo sapiens, UniProt P24941); conditions: cited from earlier work
[2] = system: RNA polymerase II (RNAPII) serine 5; conditions: by disrupting cdk2/cyclin E complex formation; cited from earlier work
cdk2 = conditions: cited from earlier work
cdk2 K178A = conditions: cited from earlier work
cdk2 Y180A = conditions: cited from earlier work
cdk2 R126A = conditions: alanine mutation experiment; cited from earlier work
cdk2/cyclin E complex [3] = molecular target: T1, cdk2/cyclin E complex; test: Phosphorylation of RNAPII CTD; assay type: biochemical
In short: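 C81 cell lysate was fractionated on Superose 6 size exclusion, and cdk2 fractions 28–32 were pooled with test peptide (0.01, 0.1, 1, 10 μM). Cyclin E was immunoprecipitated overnight at 4°C (1 μg antibody, ~100 ng active cdk2/cyclin E), captured on protein A/G beads and washed. Kinase reaction: 20 μl, 1 hr, 37°C, GST-CTD substrate, (γ-32P) ATP. Products run on 4–20% Tris-glycine gel, dried, 32P bands counted by phosphorimager.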

Compound: TAALS
- Disruption of cdk2/cyclin E complex (cdk2/cyclin E complex [1]): disrupts the cdk2/cyclin E complex; also recorded: succeeded in partially breaking the cdk2/cyclin E complex
- Inhibition of phosphorylation of serine 5 of RNAPII [2]: inhibits the phosphorylation of serine 5 of RNA polymerase II (RNAPII)
- Interaction with cdk2 (cdk2): interacts directly with cdk2
- Binding affinity to mutant (cdk2 K178A): dramatic reduction in their binding affinity
- Binding affinity to mutant (cdk2 Y180A): dramatic reduction in their binding affinity
- Effect of R126A mutation on peptide binding (cdk2 R126A): does not participate significantly in the peptide binding; also recorded: does not affect the binding of peptide TAALS

- IC50 (cdk2/cyclin E complex [3]): 4.26 µM
Compound: CC(C)C[C@H](NC(=O)[C@H](C)NC(=O)[C@H](C)NC(=O)[C@@H](N)CC(C)C)C(=O)N[C@@H](CO)C(=O)O [LAALS] (H-LAALS-OH)
